Laboratory results from ChEMBL document CHEMBL2346551, “A new series of N2-substituted-5-(p-toluenesulfonylamino)phthalimide analogues as α-glucosidase inhibitors” (Bioorg Med Chem Lett, 2013).

Columns and labels:
[1] = Inhibition of Saccharomyces cerevisiae alpha-glucosidase using 4-nitrophenyl alpha D-glucopyranoside as substrate assessed as release of 4-nitrophenol incubated for 5 mins prior to substrate addition measured after 10 mins
How it was run: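 Yeast α-glucosidase assayed at 37 °C with 4-nitrophenyl α-D-glucopyranoside as substrate in 10 mM sodium phosphate buffer, pH 7.28. […] Absorbance rise at 400 nm compared with a DMSO control; IC50 read graphically from percent activity versus log concentration.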

[2] = biological target: Lactase/phlorizin hydrolase (Rattus norvegicus, UniProt Q02401); test: Inhibition of rat intestinal lactase using lactose as substrate by colorimetric analysis
Lactase/phlorizin hydrolase, sequence (Q02401 868-1928 limits assumed): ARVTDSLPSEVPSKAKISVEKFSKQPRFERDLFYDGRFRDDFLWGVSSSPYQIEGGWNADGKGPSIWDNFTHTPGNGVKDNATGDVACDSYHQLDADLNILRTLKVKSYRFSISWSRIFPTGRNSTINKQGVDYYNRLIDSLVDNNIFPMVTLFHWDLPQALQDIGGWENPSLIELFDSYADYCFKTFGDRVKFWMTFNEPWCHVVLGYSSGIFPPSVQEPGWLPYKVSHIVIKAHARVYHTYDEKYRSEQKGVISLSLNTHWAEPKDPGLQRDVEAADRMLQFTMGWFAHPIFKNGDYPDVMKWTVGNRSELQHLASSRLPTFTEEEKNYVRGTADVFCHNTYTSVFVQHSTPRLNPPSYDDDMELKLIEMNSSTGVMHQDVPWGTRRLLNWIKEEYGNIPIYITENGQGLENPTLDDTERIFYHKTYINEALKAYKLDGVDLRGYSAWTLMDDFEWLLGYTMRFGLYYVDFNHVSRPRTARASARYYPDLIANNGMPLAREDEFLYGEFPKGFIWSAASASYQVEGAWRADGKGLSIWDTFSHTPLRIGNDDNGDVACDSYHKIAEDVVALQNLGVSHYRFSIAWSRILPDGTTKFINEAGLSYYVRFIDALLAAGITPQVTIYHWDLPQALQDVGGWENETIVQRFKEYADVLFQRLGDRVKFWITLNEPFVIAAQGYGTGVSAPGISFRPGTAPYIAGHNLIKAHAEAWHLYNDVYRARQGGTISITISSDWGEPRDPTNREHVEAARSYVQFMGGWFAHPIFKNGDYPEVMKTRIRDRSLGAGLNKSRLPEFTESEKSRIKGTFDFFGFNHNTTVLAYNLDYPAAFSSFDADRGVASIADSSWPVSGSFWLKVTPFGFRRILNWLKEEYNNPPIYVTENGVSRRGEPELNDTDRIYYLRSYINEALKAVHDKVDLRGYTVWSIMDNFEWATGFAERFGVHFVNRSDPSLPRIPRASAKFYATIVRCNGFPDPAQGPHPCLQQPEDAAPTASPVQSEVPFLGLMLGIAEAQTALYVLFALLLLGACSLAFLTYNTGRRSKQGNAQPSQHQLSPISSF

[3] = Inhibition of rat alpha-amylase using amylose as substrate by colorimetric analysis
[4] = biological target: Maltase-glucoamylase, intestinal (Rattus norvegicus); test: Inhibition of rat intestinal maltase using maltose as substrate by colorimetric analysis

| SMILES | IC50 [1] [µM] | IC50 [2] [µM] | IC50 [3] [µM] | IC50 [4] [µM] |
| --- | --- | --- | --- | --- |
| Cc1ccc(S(=O)(=O)Nc2ccc3c(c2)C(=O)N(Cc2ccccc2)C3=O)cc1 | 54.2 | > 200 | > 200 | > 200 |
| Cc1ccc(S(=O)(=O)Nc2ccc3c(c2)C(=O)N(Cc2ccc(Cl)c(Cl)c2)C3=O)cc1 | 28.7 | 101 | > 200 | 122 |
| Cc1ccc(S(=O)(=O)Nc2ccc3c(c2)C(=O)N(C)C3=O)cc1 | > 200 | > 200 | > 200 | > 200 |
| O=C1c2ccccc2C(=O)N1CCNc1ccccc1 | > 200 | > 200 | > 200 | 184 |
| Cc1ccc(S(=O)(=O)Nc2ccc3c(c2)C(=O)N(CCOc2ccc(O)cc2)C3=O)cc1 | 25.5 | 100 | > 200 | 47.7 |
| Cc1ccc(S(=O)(=O)Nc2ccc3c(c2)C(=O)N(Cc2ccc(C#N)cc2)C3=O)cc1 | 66.5 | 199 | > 200 | – |
| Cc1ccc(S(=O)(=O)Nc2ccc3c(c2)C(=O)N(CCNc2ccccc2)C3=O)cc1 | 58.5 | 177 | > 200 | 99.6 |
| Cc1ccc(S(=O)(=O)Nc2ccc3c(c2)C(=O)N(Cc2ccccc2F)C3=O)cc1 | 40.8 | 180 | > 200 | 195 |
| Cc1ccc(S(=O)(=O)Nc2ccc3c(c2)C(=O)N(CCNc2ccc(O)c(O)c2)C3=O)cc1 | 44.5 | 66.6 | > 200 | 28.8 |
| Cc1ccc(S(=O)(=O)Nc2ccc3c(c2)C(=O)N(N2CCOCC2)C3=O)cc1 | 52.1 | > 200 | > 200 | – |
| Nc1ccc2c(c1)C(=O)N(CCNc1ccccc1)C2=O | 138 | > 200 | > 200 | 144 |
| Cc1ccc(S(=O)(=O)Nc2ccc3c(c2)C(=O)N(CCOc2ccccc2)C3=O)cc1 | 47.3 | 170 | > 200 | – |
| Cc1ccc(S(=O)(=O)Nc2ccc3c(c2)C(=O)N(CCOc2cccc(O)c2)C3=O)cc1 | 28.7 | 111 | > 200 | 55.6 |
| Cc1ccc(S(=O)(=O)Nc2ccc3c(c2)C(=O)N(Cc2ccc(F)cc2)C3=O)cc1 | 42.7 | 172 | > 200 | – |
| C[C@H]1O[C@H](O[C@H]2[C@H](O)[C@@H](O)[C@@H](O[C@H]3[C@H](O)[C@@H](O)C(O)O[C@@H]3CO)O[C@@H]2CO)[C@H](O)[C@@H](O)[C@@H]1N[C@H]1C=C(CO)[C@@H](O)[C@H](O)[C@H]1O (stereo not given in full) [ACARBOSE] | 235 | 167 | 8.65 | – |
| Cc1ccc(S(=O)(=O)Nc2ccc3c(c2)C(=O)N(Cc2ccc(Cl)cc2)C3=O)cc1 | 32.6 | 155 | > 200 | 188 |
| Cc1ccc(S(=O)(=O)Nc2ccc3c(c2)C(=O)N(CCBr)C3=O)cc1 | 94.2 | > 200 | > 200 | > 200 |
| O=C1c2ccc([N+](=O)[O-])cc2C(=O)N1CCNc1ccccc1 | 68.9 | > 200 | > 200 | 111 |
| Cc1ccc(S(=O)(=O)Nc2ccc3c(c2)C(=O)N(CCCCBr)C3=O)cc1 | 69.7 | > 200 | > 200 | > 200 |
| Cc1ccc(S(=O)(=O)Nc2ccc3c(c2)C(=O)N(Cc2ccc(O)c(O)c2)C3=O)cc1 | 72.6 | 164 | > 200 | – |
| Cc1ccc(S(=O)(=O)Nc2ccc3c(c2)C(=O)N(Cc2ccc(C(N)=O)cc2)C3=O)cc1 | 60.3 | 84.1 | > 200 | – |
| Cc1ccc(S(=O)(=O)Nc2ccc3c(c2)C(=O)N(CCCBr)C3=O)cc1 | 88.4 | > 200 | > 200 | – |
